Only some compounds are listed: those with a hit (about 3.9% of all), similar ones and a draw of the others.
CHOP UPR activ: apoptotic UPR (CHOP) activation. CHO-CHOP luciferase reporter, luminescence; percent of tunicamycin response over DMSO baseline. activation, % at 10 µM. 330,000 compounds, 0.34% hits;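 active = at 10 µM dose, activation of 40% or more, normalized to positive control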;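 also: 100% = tunicamycin at 10 µg/mL and 0% = DMSO alone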
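Dosing – one dose, 10 µM in 0.5% DMSO · System – CHO-CHOP cells, stable luciferase reporter of PERK-eIF2a-CHOP signalling · Input – 500 cells/well · Control set – tunicamycin 10 µg/mL final as positive, DMSO-only wells as negative · Timing – 6 h compound treatment, 37 °C · Measure – % activation vs tunicamycin · Technique – luminescence read with Steady-Glo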
XBP1 UPR activ: activators of adaptive arm of unfolded protein response (XBP1); 330,000 compounds, 0.33% hits; activation, % at 20 µM; AID 463104; CHO-XBP1 luciferase reporter, IRE1-XBP1 UPR activation, luminescence; percent of tunicamycin response, DMSO as zero;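 active = versus positive control, 20 µM dose yields 30% or more activation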;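 also: 100% = tunicamycin at 10 µg/mL and 0% = DMSO only wells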
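Material – CHO cell line with stable XBP1 luciferase reporter · Buffer or medium – F12 plus 10% FBS · Compound – single point, 20 µM final compound, 1% DMSO · Schedule – 16-18 h cell attachment at 37 °C, then 6 h compound exposure · Signal – Steady-Glo luminescence read · Benchmarks – high control tunicamycin 10 µg/mL final, low control DMSO vehicle only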
Jurkat NFkB inh: lowers PMA/ionomycin-induced NF-kB signal in Jurkat cells; PMA/ionomycin-induced NF-kB luciferase reporter, luminescence; inhibition, % at 4 µM; 330,000 compounds, 0.53% hits; AID 435003; in the data active = inhibition above about 50%
Gli-Sufu block: antagonists of Gli-Sufu signaling | Sufu-KO-LIGHT fibroblasts, Gli luciferase reporter luminescence | inhibition, % at 5 µM | 340,000 compounds, 0.74% hits;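 active = inhibition above about 55%, limit read from the data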;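 also: 0% = DMSO-treated cells and 100% = wells with medium but no cells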
697 NFkB inh: inhibitors of the PMA/ionomycin-induced NF-kB reporter in 697 B cells | 330,000 compounds, 0.33% hits | inhibition, % at 4 µM | 697 B-cell NF-kB luciferase reporter, 16 h; in the data active = inhibition above about 35%
CHOP inh: inhibitors of CHOP induction in ER stress response. CHO-K1 CHOP-promoter luciferase, tunicamycin-induced, 15-18 h. 220,000 compounds, 3.8% hits. AID 2732. inhibition, % at 10 µM;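 active = compounds that reduced the stress-induced luciferase reporter signal by more than about 70% of percent inhibition, limit read from the data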;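 also: 0% = tunicamycin plus vehicle and 100% = wells without tunicamycin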
CHOP confirm: confirmation of CHOP induction inhibitors. CHO-CHOP promoter luciferase reporter, tunicamycin-induced, luminescence. shares compounds with CHOP inh. 2,100 compounds, 45% hits. inhibition, % at 10 µM;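 active = mean of three repeat readings of reporter signal inhibition above a set limit, cut at about 70% in these data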;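 also: 0% = tunicamycin plus vehicle and 100% = wells lacking tunicamycin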
Starred values were filed as active, the others as inactive.

O=c1[nH]cnc2c1sc1nc(C(F)F)cc(-c3ccccc3)c12 was read as CHOP UPR activ 2, XBP1 UPR activ 16, Jurkat NFkB inh 1, Gli-Sufu block 6 and 697 NFkB inh 14.
For CC(=O)Nc1sc(N/N=C\c2ccccc2Cl)nc1-c1cccs1 the results were CHOP UPR activ 5, XBP1 UPR activ 4, Jurkat NFkB inh 3, Gli-Sufu block 17, 697 NFkB inh -18, CHOP inh 103* and CHOP confirm 3.
For Cc1ccc(Cl)cc1NC(=O)COC(=O)C1CCCC1 the results were CHOP UPR activ -3, XBP1 UPR activ -1, Jurkat NFkB inh -5, Gli-Sufu block -16, 697 NFkB inh -18 and CHOP inh 15.
For CCCCCCc1cc2cc(C(=O)OCC)c(=O)oc2cc1O the results were CHOP UPR activ 1, XBP1 UPR activ 2, Jurkat NFkB inh 1, Gli-Sufu block 17, 697 NFkB inh 7 and CHOP inh 22.
For CCOC(=O)c1c(-c2ccccc2)oc2ccc(O)c(CN3CCOCC3)c12 the results were CHOP UPR activ -1, XBP1 UPR activ -2, Jurkat NFkB inh 1, Gli-Sufu block 3, 697 NFkB inh -15, CHOP inh 109* and CHOP confirm 96*.
Screening Cc1ccc(CSc2nc3ccncc3n2CC(=O)Nc2cc(C)cc(C)c2)cc1 returned CHOP UPR activ 5, XBP1 UPR activ -1, Jurkat NFkB inh -29, Gli-Sufu block -23, 697 NFkB inh -30, CHOP inh 96* and CHOP confirm 26.
`CN(/N=C/c1ccncc1)c1cnn(-c2ccc(F)c(Cl)c2)c(=O)c1Cl` gave CHOP UPR activ 2, XBP1 UPR activ -2, Jurkat NFkB inh -5, Gli-Sufu block 9, 697 NFkB inh -15, CHOP inh 100* and CHOP confirm 3.
CN(C)c1ccc(Sc2nnc(NC(=O)Nc3ccc(Cl)cc3Cl)s2)cc1 was read as CHOP UPR activ 3, XBP1 UPR activ 14, Jurkat NFkB inh 3, Gli-Sufu block 8, 697 NFkB inh -4, CHOP inh 100* and CHOP confirm 36.
`Cc1cccc(C(=O)NNC(=O)c2cc3cc4ccccc4nc3s2)c1` gave CHOP UPR activ -1, XBP1 UPR activ -3, Jurkat NFkB inh 6, Gli-Sufu block 0, 697 NFkB inh 19, CHOP inh 103* and CHOP confirm 6.
`CCOc1ccc(Cn2nnc(C(=O)Nc3cc(OC)cc(OC)c3)c2N)cc1` gave CHOP UPR activ -2, XBP1 UPR activ 0, Jurkat NFkB inh -26, Gli-Sufu block -6, 697 NFkB inh 3 and CHOP inh 38.
`CC(C)CCC(C)NC(=O)CN1C(=O)NC(C)(c2ccc3ccccc3c2)C1=O` (configuration not stated) gave CHOP UPR activ -1, XBP1 UPR activ -3, Jurkat NFkB inh 10, Gli-Sufu block -4 and 697 NFkB inh -11.
Screening COc1ccc(-n2nnnc2SCC(=O)NCCc2ccccc2)cc1OC returned CHOP UPR activ -1, XBP1 UPR activ 0, Jurkat NFkB inh -2, Gli-Sufu block 10, 697 NFkB inh 1 and CHOP inh 20.
Screening Cc1ccc(Nc2nc(Cl)c(C=O)s2)cc1Cl returned CHOP UPR activ 4, XBP1 UPR activ 7, Jurkat NFkB inh -23, Gli-Sufu block -6, 697 NFkB inh 28, CHOP inh 96* and CHOP confirm -20.
For Cc1cccc(-c2onc3ccc(C4(C)OCCO4)cc23)c1 the results were CHOP UPR activ 3, XBP1 UPR activ -1, Jurkat NFkB inh -14, Gli-Sufu block -18, 697 NFkB inh -29, CHOP inh 106* and CHOP confirm 32.
`COc1ccc(/C=N/n2c(N)nc(-c3ccccc3)c2-c2ccccc2)cc1` gave CHOP UPR activ 2, XBP1 UPR activ 0, Jurkat NFkB inh 25, Gli-Sufu block -12, 697 NFkB inh -23, CHOP inh 104* and CHOP confirm 52.
O=C(Cc1ccc(Cl)cc1Cl)OCC(=O)N1CCCCC1 was read as CHOP UPR activ -1, XBP1 UPR activ 4, Jurkat NFkB inh 15, Gli-Sufu block -14 and 697 NFkB inh 3.
Screening Cc1cc(=O)n2c3c(sc2n1)C(=O)N(Cc1ccccc1)C3=O returned CHOP UPR activ 1, XBP1 UPR activ -5, Jurkat NFkB inh -1, 697 NFkB inh 17, CHOP inh 105* and CHOP confirm -20.
COCCn1cnc2c(c1=O)c1nc3ccccc3nc1n2/N=C/c1cccc(OC)c1 was read as CHOP UPR activ 1, XBP1 UPR activ 12, Jurkat NFkB inh 9, Gli-Sufu block 12, 697 NFkB inh 23, CHOP inh 101* and CHOP confirm 107*.
For O=C(CCl)Nc1cccc(Oc2ccccc2)c1 the results were CHOP UPR activ 7, XBP1 UPR activ -5, Jurkat NFkB inh 39, Gli-Sufu block 8, 697 NFkB inh -158, CHOP inh 107* and CHOP confirm -202.
`O=C1OCC(c2ccc(Cl)s2)=C1c1ccccc1[N+](=O)[O-]` gave CHOP UPR activ 0, XBP1 UPR activ -11, Jurkat NFkB inh -5, Gli-Sufu block 5 and 697 NFkB inh -6.
For Cc1nnc(SCc2nc(N)nc(Nc3ccccc3)n2)s1 the results were CHOP UPR activ 0, XBP1 UPR activ 2, Jurkat NFkB inh -18, Gli-Sufu block -16, 697 NFkB inh -6 and CHOP inh -1.
For NS(=O)(=O)c1ccc(NC(=O)COC(=O)c2cn(-c3ccccc3)nc2-c2ccccc2)cc1 the results were CHOP UPR activ 4, XBP1 UPR activ 27, Jurkat NFkB inh -5, Gli-Sufu block 5, 697 NFkB inh 9, CHOP inh 97* and CHOP confirm -1.
Screening O=C(CSc1nnc(-c2ccccn2)o1)Nc1ccccc1Cl returned CHOP UPR activ 2, XBP1 UPR activ 3, Jurkat NFkB inh -57, Gli-Sufu block -67 and 697 NFkB inh -115.
For Cc1cc(C)n(C(=O)C2CCCN2S(=O)(=O)c2ccc(Cl)cc2)n1 (configuration not stated) the results were CHOP UPR activ 4, XBP1 UPR activ -1, Jurkat NFkB inh -4, Gli-Sufu block 2, 697 NFkB inh 21 and CHOP inh 25.
Screening CCOC(=O)c1c(C)[nH]c(C)c1C(=O)COC(=O)COc1ccc(Cl)c(C)c1 returned CHOP UPR activ 2, XBP1 UPR activ -2, Jurkat NFkB inh 6, Gli-Sufu block -7 and 697 NFkB inh 3.

Screening data: PubChem, several laboratories
